ChEMBL document CHEMBL4680165, “β-Lactams with antiproliferative and antiapoptotic activity in breast and chemoresistant colon cancer cells” (Eur J Med Chem, 2020)
Activity calls are given as the source filed them. The rule behind the calls is not given here.

Columns and labels:
MCF7 [1] = assay: Induction of apoptosis in human MCF7 cells assessed as downregulation of Mcl-1 expression level measured after 72 hrs by Western blot analysis; format: functional, cell-based; conditions: dose 0.05-0.5 µM
How it was run: (§1)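 MCF-7 cells (1 × 10^5 per flask) were treated at 0.05, 0.1 and 0.5 µM for 48 and 72 h; vehicle was 0.1% v/v ethanol. Lysis was in RIPA buffer with protease and phosphatase inhibitors. Equal protein (BCA) was run on 12% SDS-PAGE and blotted for Mcl-1, Bcl-2 and survivin, with GAPDH as loading control and ECL detection. Three independent experiments.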

HT-29 [2] = assay: Antiproliferative activity against human HT-29 cells assessed as reduction in cell viability after 72 hrs by alamar blue assay; format: functional, cell-based; conditions: HT-29, 72 h
How it was run: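 Cells seeded at 5 x 10^3/well (MCF-7) or 1 x 10^4/well (HT-29, HEK-293T) and treated after 24 h with serial dilutions (0.001-100 µM) in 1% v/v ethanol vehicle. Alamar Blue 10% v/v added at 72 h, then 3-5 h at 37 °C in the dark; fluorescence ex 530/em 590 nm. Viability relative to vehicle; IC50 from dose-response curves; mean of three experiments in triplicate.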

HT-29 [3] = assay: Antiangiogenic activity in human HT-29 cells assessed as increase in IL-1RA secretion at 5 uM after 24 hrs by ELISA; format: functional, cell-based
How it was run: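 HT-29 cells at 5 x 10^4 per well, cultured 24 h and then exposed to 5 µM compound. Conditioned medium collected on ice and stored at -80 °C. Cytokines and angiogenic, vascular-injury and chemokine factors measured by multiplex panels with overnight supernatant incubation (Angiogenesis Panel 1 and Vascular Injury Panel 2 same day). Medium undiluted except 1:4 for Vascular Injury Panel 2. Secretion normalised to lysate protein by BCA.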

HT-29 [4] = assay: Cell cycle arrest in human HT-29 cells assessed as accumulation at sub-G1 phase at 1 uM measured after 48 hrs by PI staining based flow cytometry analysis (reference value: 2.5 %); format: functional
How it was run: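 Cells (1 × 10^5/well) were treated at 1 µM for 24, 48 and 72 h; vehicle was 0.1% v/v ethanol. Cells were trypsinised, fixed in ice-cold 70% ethanol overnight at −20 °C, then stained with PI (50 µg/mL) plus DNase-free RNase A (50 µg/mL) at 37 °C for 30 min. DNA content of 10,000 cells per group was read by flow cytometry at 488 nm.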

MCF7 [5] = assay: Induction of apoptosis in human MCF7 cells assessed as downregulation of Bcl-2 expression level measured after 72 hrs by Western blot analysis; format: functional, cell-based; conditions: dose 0.05-0.5 µM; how it was run: as §1

`COc1ccc([C@H]2[C@H](O)C(=O)N2c2cc(OC)c(OC)c(OC)c2)cc1F` was tested, and the Activity (MCF7 [1]) was “Dose-dependent effect”, the IC50 (HT-29 [2]) was 3 nM and the Activity (HT-29 [3]) was “Active”. The Activity (HT-29 [4]) was 11% and the Activity (MCF7 [5]) was “Dose-dependent effect”.
